# SR-BI uptake up – enhances SR-BI lipid uptake from DiI-HDL; CHO ldlA[mSR-BI] cells, DiI-HDL uptake fluorescence, 3 h; 100 = double the neutral-control signal; activation, % at 12.5 µM; 320,000 compounds, 0.096% hits; AID 504775;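 active means mean replicate activation of at least 60% and every replicate at or above 60%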
#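 Assay system: CHO ldlA[mSR-BI] cells, LDL receptor-null, SR-BI overexpressing; medium: Ham's F12 with 0.5% BSA, HEPES 25 mM, pH 7.4; also added: DiI-HDL 10 µg/mL; timing: 3 h uptake period with compound, 37 °C; signal: DiI fluorescence, bottom read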
# CAL PDZ FP-1 – inhibitors of human CAL PDZ peptide binding | 300,000 compounds, 0.92% hits | inhibition, % at 24.9 µM | purified CAL PDZ, TMR-peptide fluorescence polarization, 1 h | Q9HD26;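 active means mean inhibition of at least 30% with at least half of replicates also reaching 30%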
# CAL PDZ FP-2 – human CAL PDZ-peptide interaction inhibition; purified CAL PDZ, TMR-peptide fluorescence polarization, 1 h; inhibition, % at 20 µM; 330,000 compounds, 0.02% hits; AID 504414;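 active means highest replicate inhibition of at least 40%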
#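 Control set: unlabelled peptide and DMSO controls / Material: purified CerCALP PDZ construct / Timing: 1 h incubation at room temperature before polarization reading / Doses: 20 µM, one dose / Detection: fluorescence polarization (mP)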
# ATG4B inhibitor – blocks human ATG4B protease cleavage of LC3 substrate. inhibition, % at 8.33 µM. 340,000 compounds, 0.51% hits. AID 504462. ATG4B cleavage of LC3-PLA2, NBD-HPC fluorescence, 1 h. Q9Y4P1; in the data active means inhibition above about 40%
# SR-BI HDL uptake – blocks mouse SR-BI lipid uptake from DiI-HDL; Q61009; ldlA[mSR-BI] CHO cells, DiI-HDL uptake fluorescence, 3 h; inhibition, % at 12.5 µM; 320,000 compounds, 0.96% hits; AID 488896;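 active means mean replicate inhibition of at least 70% and a set share of replicates each scoring 70 or more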
# Target sequence (Q61009 whole entry, looked up): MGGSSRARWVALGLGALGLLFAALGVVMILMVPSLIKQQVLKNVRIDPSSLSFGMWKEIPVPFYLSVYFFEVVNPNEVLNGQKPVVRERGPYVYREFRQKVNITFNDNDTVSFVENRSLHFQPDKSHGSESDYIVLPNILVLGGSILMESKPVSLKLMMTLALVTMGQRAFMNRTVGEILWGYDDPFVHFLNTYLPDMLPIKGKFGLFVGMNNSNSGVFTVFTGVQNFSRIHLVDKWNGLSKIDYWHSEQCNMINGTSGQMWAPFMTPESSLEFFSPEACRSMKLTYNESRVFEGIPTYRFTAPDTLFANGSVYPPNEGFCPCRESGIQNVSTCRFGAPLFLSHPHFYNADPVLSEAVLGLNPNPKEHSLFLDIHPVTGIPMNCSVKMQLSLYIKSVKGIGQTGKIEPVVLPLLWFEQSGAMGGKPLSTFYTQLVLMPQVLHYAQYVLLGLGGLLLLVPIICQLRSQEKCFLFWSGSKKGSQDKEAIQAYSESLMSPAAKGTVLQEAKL
# Numbers stand for hits; . = inactive; / = no result given; + = active, no number. Compounds with a hit are over-represented: about 2.3% of the library has one in this group of screens.
SMILES,SR-BI uptake up,CAL PDZ FP-1,CAL PDZ FP-2,ATG4B inhibitor,SR-BI HDL uptake
O=C(Nc1ccnn1C1CCN(Cc2ccc(O)c(Cl)c2)CC1)C1CCCC1,.,.,.,.,.
CCN(C[C@H]1N[C@@](CC)(C(=O)OC)[C@H]2C(=O)N(Cc3ccccc3)C(=O)[C@@H]12)S(=O)(=O)c1ccc(F)cc1,.,.,.,.,.
O=C(Cn1cccc1C(=O)c1ccccc1)NCc1ccc(F)cc1,.,/,.,.,.
COc1cccc(-c2cc(C(F)(F)F)n3nc(C(=O)Nc4c(C)n(C)n(-c5ccccc5)c4=O)cc3n2)c1,.,.,.,.,78
O=C(O)c1[nH]c2ccc(Cl)cc2c1CC(=O)N1CCN(C(=O)c2ccco2)CC1,.,.,.,.,.
N=c1oc2ccccc2cc1-c1nc(-c2ccc(Cl)cc2)cs1,.,.,.,.,.
CN1CCN(C(=O)C2CCN(S(=O)(=O)c3cnc[nH]3)CC2)CC1,.,.,.,.,.
COc1ccc(OC)c(NC(=O)C(=O)N/N=C/c2ccccc2[N+](=O)[O-])c1,.,.,.,.,80.6
COc1ccc(C(=O)Nc2ccc(NS(=O)(=O)c3ccccc3)cc2)cc1OC,.,.,.,.,74.4
Nc1c(C(=O)Nc2ccccc2)nnn1-c1ccc2c(c1)OCCO2,.,79.5,.,.,.
Cc1ccc(S(=O)(=O)NCC2CCC(C(=O)NCCCN3CCOCC3)CC2)cc1 (stereo not given),/,39,.,.,/
Cc1ccc(C(=O)C(C)Oc2ccc3ccc(=O)oc3c2)cc1 (stereo not given),.,.,.,.,.
c1ccc2sc(NCC3CCCO3)nc2c1 (stereo not given),.,/,.,.,.
CCCC(=O)Nc1c(-c2ccccc2)c(=O)c(C)nn1-c1ccc(C)cc1,314.7,/,.,.,.
COc1ccc(CNC(=O)C2CCCN(S(=O)(=O)c3cccc4nsnc34)C2)cc1 (stereo not given),.,.,.,.,.
CCc1nc(N2CCCCC2C(=O)O)c2oc3ccccc3c2n1 (stereo not given),/,.,.,.,/
Cc1cc(N)n(-c2ccc(S(N)(=O)=O)cc2[N+](=O)[O-])n1,.,76,.,.,.
NC(=S)NN=C1CCC2(CCCCC2)CC1,.,/,.,.,84.9
CCOc1[nH]n(-c2ccc(Cl)cc2)c(=O)c1C=Nc1ccc(Cl)cc1,.,.,/,.,74.5
CN(CCOC(=O)c1cccc(F)c1)Cc1ccccc1,.,.,.,.,.
O=C(NNC1=C(C(=O)C(F)(F)F)CCC1)c1ccccc1O,.,.,.,.,150
CC(CN(C)Cc1ccccc1)OC(=O)c1cccc(F)c1 (stereo not given),69,.,.,.,.
O=C(NCc1ccccc1Cl)C1CCN(S(=O)(=O)c2ccc(-n3cnnn3)cc2)CC1,/,.,.,.,/
Cn1cc(S(=O)(=O)NC2CCCCC2)c(=O)n(C)c1=O,.,.,.,.,.
CC(=O)NC(c1cccc([N+](=O)[O-])c1)c1ccc2cccnc2c1O (stereo not given),.,.,.,.,.
SMILES,SR-BI uptake up,CAL PDZ FP-1,CAL PDZ FP-2,ATG4B inhibitor,SR-BI HDL uptake
O=C(NCC1COCCO1)c1ccc2nc(Cc3cccc(Cl)c3)oc2c1 (stereo not given),.,.,.,.,.
CCCc1ccc2oc(C(=O)N3CCNC(=O)C3CC(=O)OC)c(C)c2c1 (stereo not given),.,.,.,.,.
COc1cc(SC)ccc1C(=O)NC1CCCCC1,.,47,.,.,.
COC(=O)c1ccc(NC(=O)c2ccc(NC(=O)C3CCCO3)cc2)cc1 (stereo not given),.,+,.,.,.
N#Cc1c(NC(=O)c2ccccc2)sc2c1CCCCC2,.,.,/,.,78
CC1=NN(S(=O)(=O)c2ccc(Cl)cc2Cl)C(=O)c2ccccc2O1,/,.,.,.,/
C=C(CN(C)C)C(=O)c1ccc(C)cc1C,.,.,.,.,85
COc1ccc(C(=O)Nc2sc3c(c2C#N)CCN(C(C)=O)C3)cc1,.,.,.,.,76
Cc1ccc2nc(C(Cl)(Cl)Cl)nc(N/N=C/c3ccc([N+](=O)[O-])cc3)c2c1,.,.,.,.,91
CCOC(=O)c1sc2nc(C)nc(SCC(=O)N(C)C3CCS(=O)(=O)C3)c2c1C (stereo not given),.,.,.,.,.

# High-throughput results from PubChem BioAssay.
